Test results reported in ChEMBL document CHEMBL1130270, “Design of [R-(Z)]-(+)-alpha-(methoxyimino)-1-azabicyclo[2.2.2]octane-3-acetonitri le (SB 202026), a functionally selective azabicyclic muscarinic M1 agonist incorporating the N-methoxy imidoyl nitrile group as a novel ester bioisostere” (J Med Chem, 1997).

Legend:
[1] = target: Muscarinic acetylcholine receptor; experiment: In vitro affinity evaluated using [3H]- oxotremorine as radioligand in rat cerebral cortex for muscarinic acetylcholine receptor; type: tissue-based
[2] = target: Muscarinic acetylcholine receptor; experiment: In vitro affinity evaluated using [3H]- quinuclidinyl benzilate as radioligand in rat cerebral cortex for muscarinic acetylcholine receptor; type: tissue-based
[3] = system: Rattus norvegicus; experiment: Dose producing 50% fall in blood pressure in anesthetized rats; type: functional
How it was run: (§1)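 Male Hooded Lister rats (300-380 g) under urethane anaesthesia, 37 °C. Increasing iv doses via femoral vein at 45 min intervals. BP recorded from carotid artery; HR derived from the BP signal. Peak effect within 1 min, expressed as % of predose. Value is the dose giving a transient 50% fall in mean BP or HR; 95% confidence limits.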

[4] = Ratio of 50% fall blood pressure to that of rhythmic slow wave activity in anesthetized rats; type: functional
How it was run: (§2)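 Same anaesthetized-rat dosing as above. Ratio of iv dose giving a transient 50% fall in BP (or HR) to the iv dose giving an arecoline-equivalent (0.32 mg/kg) change in hippocampal theta power.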

[5] = Partition coefficient is determined in octanol/buffer solution at pH 12; type: physicochemical
[6] = system: Rattus norvegicus; experiment: Dose producing 50% fall in heart rate in anesthetized rats; type: functional; how it was run: as §1
[7] = Ratio of 50% fall in heart rate to that of […] slow wave activity in anesthetized rats; type: functional; how it was run: as §2
[8] = target: T1, Muscarinic acetylcholine receptor M3 (Homo sapiens, UniProt P20309); experiment: In vitro affinity is evaluated, using quinuclidynyl benzylate (QNB) as radioligand in human cloned Muscarinic acetylcholine receptor M3
T1 sequence (P20309 whole entry): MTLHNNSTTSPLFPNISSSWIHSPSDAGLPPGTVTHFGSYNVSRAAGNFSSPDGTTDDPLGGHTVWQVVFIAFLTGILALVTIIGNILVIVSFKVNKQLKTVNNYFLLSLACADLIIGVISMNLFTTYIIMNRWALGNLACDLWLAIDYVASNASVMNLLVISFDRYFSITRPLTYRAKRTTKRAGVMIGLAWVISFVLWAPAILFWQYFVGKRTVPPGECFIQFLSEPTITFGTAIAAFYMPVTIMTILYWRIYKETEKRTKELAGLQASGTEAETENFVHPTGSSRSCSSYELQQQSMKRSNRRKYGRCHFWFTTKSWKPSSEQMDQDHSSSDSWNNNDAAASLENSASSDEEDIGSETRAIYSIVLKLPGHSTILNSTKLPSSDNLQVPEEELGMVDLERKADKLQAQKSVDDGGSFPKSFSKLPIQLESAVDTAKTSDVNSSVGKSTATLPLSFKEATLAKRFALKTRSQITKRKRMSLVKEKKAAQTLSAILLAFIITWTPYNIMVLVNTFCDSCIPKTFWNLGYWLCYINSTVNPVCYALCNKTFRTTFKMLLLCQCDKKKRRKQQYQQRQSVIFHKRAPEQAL

[9] = target: T2, Muscarinic acetylcholine receptor M2 (Homo sapiens, UniProt P08172); experiment: In vitro affinity is evaluated, using quinuclidynyl benzylate (QNB) as radioligand in human cloned Muscarinic acetylcholine receptor M2
T2 sequence (P08172 whole entry): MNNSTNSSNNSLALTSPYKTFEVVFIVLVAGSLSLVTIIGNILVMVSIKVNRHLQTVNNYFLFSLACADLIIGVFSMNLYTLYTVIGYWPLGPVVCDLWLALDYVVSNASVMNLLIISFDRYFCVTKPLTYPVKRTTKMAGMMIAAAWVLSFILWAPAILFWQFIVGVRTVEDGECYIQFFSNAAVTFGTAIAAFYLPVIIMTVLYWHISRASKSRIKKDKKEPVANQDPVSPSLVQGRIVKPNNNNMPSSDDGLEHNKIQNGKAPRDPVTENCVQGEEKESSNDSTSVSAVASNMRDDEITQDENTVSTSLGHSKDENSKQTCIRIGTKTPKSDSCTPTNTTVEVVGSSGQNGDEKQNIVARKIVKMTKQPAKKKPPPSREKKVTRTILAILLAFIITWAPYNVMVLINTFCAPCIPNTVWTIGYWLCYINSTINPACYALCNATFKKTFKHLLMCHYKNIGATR

[10] = system: Rattus norvegicus; experiment: Dose producing […] rhythmic slow wave activity in anesthetized rats; type: functional
[11] = target: T3, Muscarinic acetylcholine receptor M4 (Homo sapiens, UniProt P08173); experiment: In vitro affinity is evaluated, using quinuclidynyl benzylate (QNB) as radioligand in human cloned Muscarinic acetylcholine receptor M4
T3 sequence (P08173 whole entry): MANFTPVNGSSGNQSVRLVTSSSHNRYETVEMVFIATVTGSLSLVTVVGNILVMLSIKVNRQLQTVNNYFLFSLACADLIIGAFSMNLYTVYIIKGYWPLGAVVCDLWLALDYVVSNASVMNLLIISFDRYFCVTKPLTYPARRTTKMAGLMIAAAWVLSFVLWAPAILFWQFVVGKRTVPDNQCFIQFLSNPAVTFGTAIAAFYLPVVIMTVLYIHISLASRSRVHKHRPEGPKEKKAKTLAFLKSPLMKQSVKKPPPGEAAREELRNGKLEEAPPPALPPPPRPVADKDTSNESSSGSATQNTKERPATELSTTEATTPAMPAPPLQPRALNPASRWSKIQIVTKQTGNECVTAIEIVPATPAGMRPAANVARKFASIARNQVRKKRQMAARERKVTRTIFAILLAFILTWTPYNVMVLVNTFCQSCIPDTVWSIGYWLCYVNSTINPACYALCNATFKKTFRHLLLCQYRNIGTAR

[12] = target: T4, Muscarinic acetylcholine receptor M1 (Homo sapiens, UniProt P11229); experiment: In vitro affinity against human Muscarinic acetylcholine receptor M1 using quinuclidynyl benzylate (QNB)
T4 sequence (P11229 whole entry): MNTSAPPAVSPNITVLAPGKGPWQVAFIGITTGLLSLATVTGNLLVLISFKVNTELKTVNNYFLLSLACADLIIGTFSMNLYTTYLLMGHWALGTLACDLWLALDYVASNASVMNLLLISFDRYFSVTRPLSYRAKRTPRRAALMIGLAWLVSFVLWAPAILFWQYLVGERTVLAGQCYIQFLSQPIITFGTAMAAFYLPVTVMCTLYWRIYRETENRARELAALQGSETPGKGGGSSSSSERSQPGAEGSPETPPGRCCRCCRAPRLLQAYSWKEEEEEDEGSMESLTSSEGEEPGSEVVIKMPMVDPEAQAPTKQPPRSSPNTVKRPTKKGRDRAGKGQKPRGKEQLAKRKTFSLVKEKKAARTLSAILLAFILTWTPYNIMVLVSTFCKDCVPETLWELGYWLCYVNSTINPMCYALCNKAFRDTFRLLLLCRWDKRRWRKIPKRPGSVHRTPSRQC

[13] = Ratio of 50% fall in heart rate to that of in blood pressure in anesthetized rats; type: functional
[14] = system: Rattus norvegicus; experiment: Dose producing 50 % fall in mean blood pressure in anesthetized rats; type: functional; how it was run: as §1
[15] = species on record: Rattus norvegicus; experiment: Dose inducing hippocampal rhythmic slow wave activity; type: functional, Hippocampus
How it was run: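 Male Hooded Lister rats (300-380 g) under urethane anaesthesia, pretreated with atropine methyl nitrate 0.1 mg/kg iv. Dosing iv via femoral vein, saline vehicle. Bipolar electrode in right hippocampal CA1; EEG sampled at 128 Hz. Read-out is change in mean theta power (3–7 Hz).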

[16] = system: Mus musculus; experiment: Tremorigenic effects were assessed in mice after subcutaneous administration of the compound; type: functional; conditions: sc
How it was run: (§3)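 Male CD1 mice (25-35 g), dosed sc. Tremor scored subjectively: 0 absent, 1 mild, 2 moderate, 3 severe.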

[17] = system: Rattus norvegicus; experiment: Dose producing 50 % fall in heart rate in anesthetized rats; type: functional; how it was run: as §1
[18] = system: Rattus norvegicus; experiment: Extrapyramidal effects was assessed from the dose producing tremors in anesthetized rats
[19] = species on record: Mus musculus; experiment: Extrapyramidal effects was assessed from the dose producing tremors; type: functional; how it was run: as §3
[20] = species on record: Rattus norvegicus; experiment: Dose producing […] rhythmic slow wave activity in rat
[21] = Ratio of 50% fall in blood pressure to that of rhythmic slow wave activity in anesthetized rats; type: functional; how it was run: as §2
[22] = Ratio of IC50 QNB to that of OXO-M was determined; type: functional
How it was run: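 Rat cerebral cortex binding: IC50 for displacement of the antagonist [3H]QNB divided by IC50 for displacement of the agonist [3H]oxotremorine-M, used as an efficacy index.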

[23] = target: T3, Muscarinic acetylcholine receptor M4; experiment: In vitro affinity is evaluated, using quinuclidynyl benzylate (QNB) radioligand in human cloned Muscarinic acetylcholine receptor M4
How it was run: (§4)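 Membranes from CHO cells transfected with human m2, m3 or m4 receptors, prepared in 50 mM Tris (pH 7.4 at 37 °C). Displacement of 0.1 nM [3H]QNB; nonspecific binding defined with atropine sulfate. Incubated to equilibrium at 37 °C, ended by rapid vacuum filtration.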

[24] = target: T1, Muscarinic acetylcholine receptor M3; experiment: In vitro affinity is evaluated, using quinuclidynyl benzylate (QNB)radioligand in human cloned Muscarinic acetylcholine receptor M3; how it was run: as §4
[25] = target: T2, Muscarinic acetylcholine receptor M2; experiment: In vitro affinity is evaluated, using quinuclidinyl benzilate (QNB) as radioligand in human cloned Muscarinic acetylcholine receptor M2; how it was run: as §4
[26] = Distribution coefficient is the ratio of concentration in lipid phase to the concentration of compound in aqueous phase.; type: physicochemical
How it was run: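 Calculated for pH 7.3, not measured. D is the concentration of compound in the lipid phase divided by the concentration of all species in the aqueous phase.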

[27] = Dissociation constant is the negative logarithm of the equilibrium coefficient of the neutral and charged forms of the compound; type: physicochemical

Compound | IC50 [1] [nM] | IC50 [2] [nM] | ED50 [3] [mg/kg] | Ratio [4] | ED50 [6] [mg/kg] | Ratio [7] | ED Arec [10] [mg/kg] | other results
CO/N=C(\Cl)[C@@H]1CN2CC[C@H]1C2 | 100 | 8880 |  |  |  |  |  | 
CO/N=C(\C)C1CN2CCC1CC2 (centres undefined) |  |  | > 0.32 | >1 | > 0.32 | >1 |  | logD [5]: 1.88
CO/N=C(\C#N)[C@@H]1CN2CC[C@H]1C2 | 21 | 3175 | 0.024 | 4.8 | 0.021 | 4.2 | 0.005 | IC50 [8]: 1200 nM; IC50 [9]: 700 nM; IC50 [11]: 975 nM; IC50 [12]: 1500 nM
C#CCO/N=C/[C@H]1CN2CC[C@H]1C2 |  |  |  |  |  |  |  | Ratio [13]: 3.7
C=CCO/N=C/[C@H]1CN2CC[C@H]1C2 | 250 | 9700 |  |  |  |  |  | 
CO/N=C(\C#N)[C@H]1CN2CCC1CC2 [SABCOMELINE] | 14 | 310 |  | >18.8 |  | >18.8 |  | ED50 [14]: > 0.32 mg/kg; ED Arec [15]: 0.017 mg/kg; ED50 [16]: > 10 mg/kg; IC50 [8]: 60 nM; IC50 [9]: 180 nM; IC50 [11]: 90 nM; IC50 [12]: 170 nM; ED50 [17]: > 0.32 mg/kg; ED50 [18]: 0.12 mg/kg
CO/N=C(\F)C12CCCN(CC1)C2 (centres undefined) |  |  |  |  | 0.024 | 2 |  | logD [5]: 1.01
CO/N=C(\F)[C@H]1CN2CC[C@H]1C2 | 8.5 |  |  |  |  |  |  | 
CO/N=C(\Cl)C12CCCN(CC1)C2 (centres undefined) |  |  |  | 10 | 0.24 | 8.3 | 0.032 | logD [5]: 2.12
O=C1CCCN1CC#CCN1CCCC1 [OXOTREMORINE] |  |  |  |  |  |  |  | Activity [19]: 3; ED Arec [20]: 0.023 mg/kg; ED50 [16]: 0.07 mg/kg
COC(=O)C1=CCCN(C)C1 [ARECOLINE] |  |  | 0.022 |  | 0.024 |  | 0.32 | 
CO/N=C(\C#N)[C@H]1CN2CC[C@H]1C2 | 23 | 2300 | 0.015 | 4.7 | 0.009 | 2.8 | 0.0032 | IC50 [8]: 380 nM; IC50 [9]: 610 nM; IC50 [11]: 800 nM; IC50 [12]: 1180 nM
CCO/N=C/[C@H]1CN2CC[C@H]1C2 |  |  |  |  |  |  |  | Ratio [13]: >7.8; Ratio [21]: >7.8; ED50 [17]: > 1.8 mg/kg; Ratio [22]: 23
CO/N=C(\C#N)C1CN2CCC1CC2 (centres undefined) |  |  |  | >10.9 | > 0.56 | >10.9 |  | logD [5]: 1.56
CO/N=C(\Br)[C@@H]1CN2CC[C@H]1C2 | 170 | 2300 |  |  |  |  |  | 
CC#CCO/N=C/[C@H]1CN2CC[C@H]1C2 | 115 | 2900 |  |  |  |  |  | 
CO/N=C(\C#N)[C@@H]1CN2CCC1CC2 | 140 | 1130 | > 1 |  | > 1 |  | >1 | 
CO/N=C(\C#N)C12CCN(CC1)C2 |  |  | 0.01 | 1.8 | 0.0044 | 0.79 | 0.0056 | IC50 [8]: 300 nM; IC50 [9]: 240 nM; IC50 [11]: 495 nM; IC50 [12]: 1650 nM
CO/N=C(\C#N)C12CCCN(CC1)C2 (centres undefined) |  |  |  | 4 | 0.01 | 2 |  | logD [5]: 1.49; IC50 [23]: 49 nM; IC50 [24]: 28 nM; IC50 [25]: 31 nM; IC50 [12]: 99 nM
CO/N=C/[C@H]1CN2CC[C@H]1C2 |  |  |  |  |  |  |  | IC50 [8]: 2200 nM; IC50 [9]: 220 nM; Ratio [13]: 1.5; IC50 [11]: 1100 nM; IC50 [12]: 10000 nM
CO/N=C(/C#N)C1CN2CCC1CC2 (centres undefined) | 240 | 1300 |  |  |  |  |  | 
CCN1C(=O)CC2(CCN(C)CC2)C1=O |  |  |  |  |  |  |  | Activity [19]: 8.6; ED Arec [20]: 0.35 mg/kg; ED50 [16]: 3.8 mg/kg
CO/N=C(/C)C12CCCN(CC1)C2 (centres undefined) | 46 | 3400 | 0.068 | 1 | 0.042 | 0.6 | 0.068 | logD [26]: -1.13; logD [5]: 1.65; pKa [27]: 10.1
